NPY-Y2 antag = NPY-Y2 receptor antagonists, primary screen, cell-based | Neuropeptide Y receptor type 2 (Homo sapiens), P49146 | NPY-Y2 expressing cells, antagonist mode | inhibition, % at 2.7 µM | 140,000 tested, 0.99% active | AID 793, 2007;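 note: 0% = vehicle with agonist challenge and 100% = reference antagonist with challenge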
Target sequence (P49146 whole entry, looked up): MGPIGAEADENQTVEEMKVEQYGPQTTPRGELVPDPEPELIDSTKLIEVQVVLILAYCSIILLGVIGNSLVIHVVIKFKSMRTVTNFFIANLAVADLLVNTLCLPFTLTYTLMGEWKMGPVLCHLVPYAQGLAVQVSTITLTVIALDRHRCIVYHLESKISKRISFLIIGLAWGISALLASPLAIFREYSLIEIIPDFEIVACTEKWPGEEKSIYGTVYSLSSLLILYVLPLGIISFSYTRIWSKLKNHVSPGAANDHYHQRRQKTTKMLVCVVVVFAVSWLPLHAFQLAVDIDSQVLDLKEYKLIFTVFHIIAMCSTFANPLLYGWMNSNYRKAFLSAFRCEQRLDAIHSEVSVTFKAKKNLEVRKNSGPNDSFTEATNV
EP2 modulator = EP2 receptor modulators, cAMP readout, primary screen, cell-based, HTRF cAMP, PGE2 stimulation; EP2-expressing cells, cAMP HTRF FRET, PGE2 co-stimulation; induction, % at 25 µM; 260,000 tested, 0.83% active; AID 940, 2007;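 active = compounds whose cAMP rise, as percent of the full-agonist control response, exceeds 60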;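 note: rat C6 glioma line stably carrying human EP2 under a CMV promoter; the protocol text gives 20 µM as final concentration; 100% = response of wells given 1 µM PGE2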
NPY1 pot ag = NPY-Y1 receptor potentiators or agonists, primary screen, cell-based. activation, % at 3.6 µM. NPY-Y1 expressing cells, potentiator/agonist activation. AID 1304, 2008. 220,000 tested, 0.37% active. Neuropeptide Y receptor type 1 (Homo sapiens), P25929; in the data active = activation above about 33%, passing the limit was not always enough;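 note: cells stimulated with NPY at EC10 then isoproterenol at EC100; 0% = low agonist plus stimulus and 100% = saturating agonist plus stimulus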
NPY Y1 blocker = NPY-Y1 receptor antagonists, primary screen, cell-based | HEK293-CNG Y1 cells, membrane potential fluorescence; NPY at EC95, then isoproterenol | 200,000 tested, 1% active | Neuropeptide Y receptor type 1 (Homo sapiens), P25929 | AID 1040, 2008 | inhibition, % at 3.6 µM;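 active = inhibition above the campaign mean inhibition of all tested compounds plus 3 SD, cut at about 20% in these data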;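 note: 0% = DMSO wells given NPY plus isoproterenol and 100% = isoproterenol alone without NPY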
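Material: HEK293 Y1/CNG channel cell line; also added: NPY (25 nM), isoproterenol (1 µM), Ro 20-1724 (25 µM); doses: one concentration, 3.6 µM, in 0.4% DMSO; schedule: compound incubation 1 h at room temperature, readout 45 min post-stimulation; technique: membrane potential fluorescence; measure: fluorescence ratio normalized to % inhibition between controls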
NPY-Y2 PAM-ag = NPY-Y2 potentiators or agonists, primary screen, cell-based. Neuropeptide Y receptor type 2 (Homo sapiens), P49146. cells expressing NPY-Y2, potentiator/agonist read-out. activation, % at 3.6 µM. 220,000 tested, 0.45% active. AID 1359, 2008; in the data active = activation above about 27%;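 note: cells stimulated with NPY near EC25 plus isoproterenol at EC100; 0% = vehicle plus submaximal agonist and 100% = vehicle plus saturating agonist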
EP2 antag = human EP2 receptor antagonists, primary screen, TR-FRET cAMP, C6 glioma cells; inhibition, % at 25 µM; C6 glioma cells expressing human EP2; cells stimulated with saturating PGE2; Prostaglandin E2 receptor EP2 subtype (Homo sapiens), P43116; 260,000 tested, 0.52% active;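 active = percent inhibition above 40 after rounding to a whole number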;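 note: rat C6 glioma host cells with rolipram phosphodiesterase inhibitor present; the protocol text gives 20 µM as final concentration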
NPY1 antag conf = NPY-Y1 receptor antagonists, retest of hits, confirmation, HEK293-CNG cells, membrane potential fluorescence, triplicate. shares compounds with NPY Y1 blocker. cAMP; NPY challenge against isoproterenol-raised cAMP. inhibition, % at 3.6 µM. 1,200 tested, 21% active. AID 1254, 2008; in the data active = inhibition above about 20%;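 note: 0% = vehicle with agonist plus stimulus and 100% = stimulus alone without agonist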
NPY2 antag ctr = NPY-Y2 receptor antagonists, selectivity check, confirmation, counter-screen for NPY-Y1 antagonist project, HEK293-CNG cells, membrane potential fluorescence, triplicate. 1,200 tested, 28% active. AID 1255, 2008. inhibition, % at 3.6 µM. shares compounds with NPY Y1 blocker. antagonism; cells given NPY, then isoproterenol;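 note: 0% = DMSO with agonist challenge and 100% = reference antagonist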
* hit, by the source's call. Shown are actives, neighbours in structure and some others; about 2.8% of the full set was active somewhere. Cut-off read from the data, not from the text of the source, unless noted: active = inhibition above about 17%; inactive = the rest.

For N=c1c2c3c(sc2nc2n1CCCCC2)CCCCC3 the results were NPY-Y2 antag 9, EP2 modulator -6, NPY1 pot ag 10, NPY Y1 blocker 20*, NPY-Y2 PAM-ag 8, EP2 antag 14, NPY1 antag conf 2 and NPY2 antag ctr 6.
`O=C(Nc1ccc2nc(-c3ccc(Br)o3)[nH]c2c1)c1cccs1` gave NPY-Y2 antag 6, EP2 modulator -15, NPY1 pot ag -14, NPY Y1 blocker 21*, NPY-Y2 PAM-ag -19, EP2 antag 13, NPY1 antag conf 2 and NPY2 antag ctr 8.
For Cc1ccc(S(=O)(=O)Nc2cc(C)nn2-c2ccccc2)cc1 the results were NPY-Y2 antag 2, EP2 modulator 21, NPY1 pot ag -11, NPY Y1 blocker 33*, NPY-Y2 PAM-ag 7, EP2 antag 7, NPY1 antag conf -1 and NPY2 antag ctr -1.
CCCCNCC(O)(c1ccc(Cl)cc1)c1ccc(Cl)cc1 was read as EP2 modulator -7, NPY1 pot ag -11, NPY Y1 blocker 26*, NPY-Y2 PAM-ag -18, EP2 antag 2, NPY1 antag conf 19 and NPY2 antag ctr 17*.
`CC1CCN(CCCn2c(SCC(=O)Nc3ccccc3Cl)nc3ccccc3c2=O)CC1` gave EP2 modulator -38, NPY1 pot ag -39, NPY Y1 blocker 31*, NPY-Y2 PAM-ag -15, EP2 antag 7, NPY1 antag conf 25* and NPY2 antag ctr 24*.
For Cc1cccc(NC(=S)NC(=O)c2cc(-c3ccccc3)nc3ccccc23)c1 the results were NPY-Y2 antag 8, EP2 modulator 25, NPY1 pot ag -14, NPY Y1 blocker 21*, NPY-Y2 PAM-ag -3, EP2 antag 12, NPY1 antag conf 16 and NPY2 antag ctr 20*.
Screening COc1ccc(CN2C(=O)c3ccccc3C2C(=O)NCC2CCCO2)c(OC)c1 (centres undefined) returned NPY-Y2 antag 1, EP2 modulator 3, NPY1 pot ag -13, NPY Y1 blocker 5, NPY-Y2 PAM-ag -6 and EP2 antag 17.
For O=C(c1cccc(F)c1)N1CCCc2cc(C(O)CN3CCCC3)ccc21 (centres undefined) the results were EP2 modulator 8 and EP2 antag 3.
CC(C)N(CCNCC(O)COc1ccc(C(C)(C)c2ccccc2)cc1)C(C)C (centres undefined) was read as EP2 modulator -30, NPY1 pot ag -22, NPY Y1 blocker 25*, NPY-Y2 PAM-ag -6, EP2 antag 8, NPY1 antag conf 14 and NPY2 antag ctr 26*.
COc1cccc(-n2nnc3c(=O)n(Cc4ccccc4F)cnc32)c1 was read as NPY-Y2 antag 12, EP2 modulator 2, NPY1 pot ag -48, NPY Y1 blocker 30*, NPY-Y2 PAM-ag -10, EP2 antag 6, NPY1 antag conf 9 and NPY2 antag ctr 7.
`O=C(CSc1cccc[n+]1[O-])Nc1ccc(C(F)(F)F)cc1[N+](=O)[O-]` gave EP2 modulator 8, NPY1 pot ag -1, NPY Y1 blocker -1, NPY-Y2 PAM-ag 8 and EP2 antag 10.
For NC(=O)CCN1N=C(c2ccc(F)cc2)Cn2c(cc3sccc32)C1=O the results were EP2 modulator -25 and EP2 antag 6.
`S=C(Nc1ccc(Cl)cc1)NC1CC2CCCC(C1)N2C1CCCC1` (centres undefined) gave NPY-Y2 antag -3, EP2 modulator -35, NPY1 pot ag -2, NPY Y1 blocker -1, NPY-Y2 PAM-ag -2 and EP2 antag 31.
`Cc1cc(N2CCN(c3ccc(F)cc3)CC2)nc(-c2ccccc2)n1` gave NPY-Y2 antag 3, EP2 modulator 18, NPY1 pot ag -42, NPY Y1 blocker 21*, NPY-Y2 PAM-ag -6, EP2 antag 11, NPY1 antag conf 3 and NPY2 antag ctr 6.
Screening CCOC(=O)c1c(-c2ccc(OC)cc2)csc1NC(=O)CC returned EP2 modulator 50 and EP2 antag 5.
Screening COc1ccccc1Cc1nnc(NC(=O)CN2CC(C)OC(C)C2)s1 (centres undefined) returned EP2 modulator -6 and EP2 antag 8.
For O=S(=O)(Nc1ccc(N=Nc2ccccc2)cc1)c1ccccc1 the results were NPY-Y2 antag -2, EP2 modulator 5, NPY1 pot ag 20, NPY Y1 blocker -3, NPY-Y2 PAM-ag 8 and EP2 antag 14.
`COc1ccc(NC(=O)c2cc(S(=O)(=O)N3CCCC3)oc2C)cc1` gave EP2 modulator 0, NPY1 pot ag 10, NPY-Y2 PAM-ag 8 and EP2 antag 8.
`Cc1cc(C)cc(OCC(=O)NCc2nc(-c3ccccc3)no2)c1` gave NPY-Y2 antag 15, EP2 modulator -47, NPY1 pot ag -50, NPY Y1 blocker 29*, NPY-Y2 PAM-ag -19, EP2 antag 8, NPY1 antag conf 15 and NPY2 antag ctr 11.
Screening O=C(c1cccnc1)C1CCN(C(=O)c2cc(F)cc(F)c2)CC1 returned EP2 modulator -6.
`Cc1nc2cc(-c3sccc3-n3cccc3)nn2c(C)c1C` gave NPY-Y2 antag 2, EP2 modulator 26, NPY1 pot ag -60, NPY Y1 blocker 22*, NPY-Y2 PAM-ag -31, NPY1 antag conf 17 and NPY2 antag ctr 20*.
`Cc1cccc2cc(CN(Cc3ccco3)C(=S)NCCCN(C)C)c(=O)[nH]c12` gave EP2 modulator -47 and EP2 antag 26.
Screening Cc1cc(Nc2ccccc2)c2c([N+](=O)[O-])cc(C)c(C)c2n1 returned NPY-Y2 antag 4, EP2 modulator 46, NPY1 pot ag -23, NPY Y1 blocker 1, NPY-Y2 PAM-ag -14 and EP2 antag 9.
`COc1ccc(CN2C(=O)c3ccccc3C2C(=O)NC2CCCC2)c(OC)c1` (centres undefined) gave NPY-Y2 antag -1, EP2 modulator -15, NPY1 pot ag 2, NPY Y1 blocker 6, NPY-Y2 PAM-ag 4 and EP2 antag 7.
`COC(=O)c1ccccc1NC(=O)c1ccc(COc2ccc3c(c2)CCC3)cc1` gave NPY-Y2 antag 9, EP2 modulator 21, NPY1 pot ag -11, NPY Y1 blocker 0, NPY-Y2 PAM-ag 5 and EP2 antag 8.
Screening O=C(c1cc(-c2ccccn2)nc2ccc(Br)cc12)N1CCN(S(=O)(=O)c2ccccc2)CC1 returned EP2 modulator 17, NPY1 pot ag -3, NPY Y1 blocker -6, NPY-Y2 PAM-ag 1 and EP2 antag 13.

Source: PubChem BioAssay (several laboratories)
